For 20 compounds, IC50 and Activity results are on record in ChEMBL document CHEMBL1949523, “Synthesis and evaluation of aza-peptidyl inhibitors of the lysosomal asparaginyl endopeptidase, legumain” (Bioorg Med Chem Lett, 2012).

The target in one experiment is T1, Legumain (Mus musculus, UniProt O89017).
T1 sequence (O89017 whole entry): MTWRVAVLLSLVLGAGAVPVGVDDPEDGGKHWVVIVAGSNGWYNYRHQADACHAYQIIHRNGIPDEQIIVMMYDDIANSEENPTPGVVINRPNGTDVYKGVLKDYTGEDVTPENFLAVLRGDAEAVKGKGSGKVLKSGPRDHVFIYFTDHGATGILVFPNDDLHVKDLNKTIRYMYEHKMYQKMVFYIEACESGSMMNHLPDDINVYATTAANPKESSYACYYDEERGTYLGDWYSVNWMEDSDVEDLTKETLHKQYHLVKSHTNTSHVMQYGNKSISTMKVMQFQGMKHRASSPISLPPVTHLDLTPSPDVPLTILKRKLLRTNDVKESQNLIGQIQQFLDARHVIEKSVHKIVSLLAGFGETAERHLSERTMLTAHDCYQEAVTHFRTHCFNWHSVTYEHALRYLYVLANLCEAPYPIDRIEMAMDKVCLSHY
Briefly: Inhibition of mouse recombinant legumain using Cbz-Ala-Ala-Asn-AMC as substrate measured every 30 secs for 2.5 hrs by fluorimetry.

Experiment [1] in a line: Inhibition of cathepsin L using Cbz-Phe-Arg-AMC as substrate measured every 30 secs for 2.5 hrs by fluorimetry.
In experiment [2] the target is Cathepsin B (Mus musculus) (UniProt P10605). Briefly: Binding affinity to cathepsin B in mouse RAW264.7 cells at 10 uM after 60 mins by SDS-PAGE analysis. Type of experiment: cell-based. The method in brief: (§1)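 RAW 264.7 macrophages incubated with Cy5-labeled probes for 60 min across a concentration range. Cells lysed hypotonically, labeled proteins resolved on 12.5% SDS-PAGE, detected by in-gel fluorescence scanning.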
Sequence of Cathepsin B (Mus musculus) (P10605 80-333 limits assumed): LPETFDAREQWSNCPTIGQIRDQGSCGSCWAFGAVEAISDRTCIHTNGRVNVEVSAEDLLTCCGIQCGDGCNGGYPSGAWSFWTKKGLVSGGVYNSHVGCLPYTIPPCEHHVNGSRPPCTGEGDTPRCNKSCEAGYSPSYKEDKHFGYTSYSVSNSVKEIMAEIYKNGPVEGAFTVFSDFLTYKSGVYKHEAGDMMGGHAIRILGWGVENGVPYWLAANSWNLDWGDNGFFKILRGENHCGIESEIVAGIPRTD

Experiment [3] deals with T2, Pro-cathepsin H (Mus musculus) (UniProt P49935).
T2 sequence (whole entry): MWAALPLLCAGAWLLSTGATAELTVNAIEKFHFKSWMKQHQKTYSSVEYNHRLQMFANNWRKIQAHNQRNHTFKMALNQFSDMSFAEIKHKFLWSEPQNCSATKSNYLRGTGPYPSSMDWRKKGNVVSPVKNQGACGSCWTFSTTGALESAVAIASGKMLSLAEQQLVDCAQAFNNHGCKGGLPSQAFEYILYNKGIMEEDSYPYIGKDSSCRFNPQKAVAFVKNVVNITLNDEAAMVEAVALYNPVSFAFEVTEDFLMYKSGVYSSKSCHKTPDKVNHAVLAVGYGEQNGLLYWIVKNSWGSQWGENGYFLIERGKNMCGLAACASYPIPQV
Briefly: Binding affinity to cathepsin H in mouse RAW264.7 cells at 10 uM after 60 mins by SDS-PAGE analysis. In kind it is cell-based. The method in brief: as §1

Another experiment deals with T3, Legumain (Mus musculus) (UniProt O89017).
T3 sequence (whole entry): T1 sequence (O89017 whole entry)
Briefly: Binding affinity to legumain in mouse RAW264.7 cells at 0.1 to 10 uM after 60 mins by SDS-PAGE analysis. In kind it is cell-based. The gist of the method:
as §1

Activity calls are given as the source filed them. The rule behind the calls is not given here. A value given as a limit tells only on which side of the number the result lay.

In general, IC50 refers to the midpoint of a concentration-inhibition curve. In the case of `CCOC(=O)/C=C/C(=O)N(CC(N)=O)NC(=O)[C@@H]1CCCN1C(=O)[C@@H]1Cc2ccccc2CN1C(C)=O`, the IC50 on Legumain is above 1 µM.

As for `CCOC(=O)/C=C/C(=O)N(CC(N)=O)NC(=O)[C@@H]1CCCN1C(=O)[C@H](Cc1ccc(O)c([N+](=O)[O-])c1)NC(C)=O`, at Legumain, the IC50 is above 1 µM.

Regarding `CCOC(=O)C1OC1C(=O)N(CC(N)=O)NC(=O)[C@@H]1CCCN1C(C)=O` (some centres not stated), the IC50 at Legumain is 0.0093 µM; in experiment [1], 370 µM.

Take `CCOC(=O)/C=C/C(=O)N(CC(N)=O)NC(=O)[C@@H]1CCCN1C(=O)C1(NC(C)=O)CC1`: the IC50 at Legumain is 0.0093 µM; in experiment [1], above 1000 µM.

In the case of `CCOC(=O)/C=C/C(=O)N(CC(N)=O)NC(=O)[C@@H]1CCCN1C(=O)c1ccc(CNC(C)=O)cc1`, the IC50 on Legumain was determined as 0.267 µM.

In the case of `C/C=C(\NC(C)=O)C(=O)N1CCC[C@H]1C(=O)NN(CC(N)=O)C(=O)/C=C/C(=O)OCC`, the IC50 on Legumain turned out to be 0.141 µM.

Consider `CCOC(=O)[C@@H]1O[C@H]1C(=O)N(CC(N)=O)NC(=O)[C@@H]1CCCN1C(=O)C1(NC(=O)CCCCCNC(=O)CCCCCN2/C(=C/C=C/C=C/C3=[N+](CC)c4ccc(S(=O)(=O)O)cc4C3(C)C)C(C)(C)c3cc(S(=O)(=O)[O-])ccc32)CC1`, for which the outcome (in experiment [2]; in experiment [3]; on Legumain (Mus musculus)) was Active.

Regarding `CCOC(=O)/C=C/C(=O)N(CC(N)=O)NC(=O)[C@@H]1CCCN1C(=O)c1cccc(NC(C)=O)c1`, the IC50 on Legumain was above 1 µM.

Regarding `CCOC(=O)/C=C/C(=O)N(CC(N)=O)NC(=O)[C@@H]1CCCN1C(=O)[C@H]1CSCN1C(C)=O`, the IC50 at Legumain amounted to 0.167 µM.

Consider `CCOC(=O)/C=C/C(=O)N(CC(N)=O)NC(=O)[C@@H]1CCCN1C(=O)[C@H](CC)NC(C)=O`, for which the IC50 at Legumain stood at 0.0065 µM; in experiment [1], 964 µM.

Turning to `CCOC(=O)/C=C/C(=O)N(CC(N)=O)NC(=O)[C@@H]1CCCN1C(=O)C(C)(C)NC(C)=O`, at Legumain, the IC50 turned out to be 0.198 µM.

As for `CCOC(=O)/C=C/C(=O)N(CC(N)=O)NC(=O)[C@@H]1CCCN1C(=O)[C@H](CC)NC(=O)CCCCCNC(=O)CCCCCN1/C(=C/C=C/C=C/C2=[N+](CC)c3ccc(S(=O)(=O)O)cc3C2(C)C)C(C)(C)c2cc(S(=O)(=O)[O-])ccc21`, at Legumain (Mus musculus), the outcome was Active.

Regarding `C#CC[C@H](NC(C)=O)C(=O)N1CCC[C@H]1C(=O)NN(CC(N)=O)C(=O)/C=C/C(=O)OCC`, the values for the IC50 (at Legumain; in experiment [1]) were 0.017 µM and 855 µM, respectively.

With `CCOC(=O)C1OC1C(=O)N(CC(N)=O)NC(=O)[C@@H]1CCCN1C(=O)CCCCCNC(=O)CCCCCN1/C(=C/C=C/C=C/C2=[N+](CC)c3ccc(S(=O)(=O)O)cc3C2(C)C)C(C)(C)c2cc(S(=O)(=O)[O-])ccc21` (some centres not stated), the result (in experiment [2]; in experiment [3]; on Legumain (Mus musculus)) was Active.

For `CCOC(=O)/C=C/C(=O)N(CC(N)=O)NC(=O)[C@@H]1CCCN1C(=O)C(NC(C)=O)=C(C)C`, the IC50 at Legumain is 0.148 µM.

Regarding `CCOC(=O)/C=C/C(=O)N(CC(N)=O)NC(=O)[C@@H]1CCCN1C(C)=O`, the IC50 is 0.0083 µM at Legumain and above 1000 µM in experiment [1].

Consider `CCOC(=O)C1OC1C(=O)N(CC(N)=O)NC(=O)[C@@H]1CCCN1C(=O)[C@H](CC)NC(C)=O` (some centres not stated), for which the IC50 at Legumain is 0.0081 µM; in experiment [1], 890 µM.

On to `CCOC(=O)/C=C/C(=O)N(CC(N)=O)NC(=O)[C@@H]1CCCN1C(=O)CCCCCNC(=O)CCCCCN1/C(=C/C=C/C=C/CC2=[N+](CC)c3ccc(S(=O)(=O)O)cc3C2(C)C)C(C)(C)c2cc(S(=O)(=O)[O-])ccc21`, for which the outcome at Legumain (Mus musculus) was Active.

For `C#CC[C@H](NC(C)=O)C(=O)N1CCC[C@H]1C(=O)NN(CC(N)=O)C(=O)C1OC1C(=O)OCC` (some centres not stated), the values for the IC50 (on Legumain; in experiment [1]) were 0.0086 µM and 358 µM, respectively.

With `CCOC(=O)C1OC1C(=O)N(CC(N)=O)NC(=O)[C@@H]1CCCN1C(=O)C1(NC(C)=O)CC1` (some centres not stated), the IC50 at Legumain was found to be 0.0044 µM; in experiment [1], 106 µM.
